Activity calls are given as the source filed them. The rule behind the calls is not given here.
Key:
estrogen receptor = biological target: T1, estrogen receptor (Homo sapiens, UniProt P03372); assay: Inhibition of radioligand binding to estrogen receptor (unknown origin) at 1 uM relative to control
T1 sequence (P03372 whole entry): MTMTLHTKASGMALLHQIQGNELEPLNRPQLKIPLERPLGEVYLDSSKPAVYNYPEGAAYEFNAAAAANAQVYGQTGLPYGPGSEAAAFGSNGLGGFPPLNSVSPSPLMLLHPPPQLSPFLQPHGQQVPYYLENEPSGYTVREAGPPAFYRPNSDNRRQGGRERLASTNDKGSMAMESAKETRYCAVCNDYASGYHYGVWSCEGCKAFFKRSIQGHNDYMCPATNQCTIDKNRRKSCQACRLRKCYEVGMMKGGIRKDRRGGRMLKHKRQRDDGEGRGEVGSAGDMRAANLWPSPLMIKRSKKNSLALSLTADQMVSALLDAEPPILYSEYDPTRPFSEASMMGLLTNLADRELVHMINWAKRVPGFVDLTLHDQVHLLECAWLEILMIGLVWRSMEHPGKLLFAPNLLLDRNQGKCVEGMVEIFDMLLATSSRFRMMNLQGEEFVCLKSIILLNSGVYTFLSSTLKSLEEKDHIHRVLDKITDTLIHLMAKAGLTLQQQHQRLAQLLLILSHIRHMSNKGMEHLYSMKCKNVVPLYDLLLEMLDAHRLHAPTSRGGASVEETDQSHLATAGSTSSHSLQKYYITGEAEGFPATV

Glucocorticoid receptor = biological target: T2, Glucocorticoid receptor (Rattus norvegicus, UniProt P06536); assay: (§1) Agonist activity at rat glucocorticoid receptor in primary hepatocytes assessed as induction of tyrosine amino transferase activity measured after 20 hrs; type: cell-based
T2 sequence (P06536 whole entry): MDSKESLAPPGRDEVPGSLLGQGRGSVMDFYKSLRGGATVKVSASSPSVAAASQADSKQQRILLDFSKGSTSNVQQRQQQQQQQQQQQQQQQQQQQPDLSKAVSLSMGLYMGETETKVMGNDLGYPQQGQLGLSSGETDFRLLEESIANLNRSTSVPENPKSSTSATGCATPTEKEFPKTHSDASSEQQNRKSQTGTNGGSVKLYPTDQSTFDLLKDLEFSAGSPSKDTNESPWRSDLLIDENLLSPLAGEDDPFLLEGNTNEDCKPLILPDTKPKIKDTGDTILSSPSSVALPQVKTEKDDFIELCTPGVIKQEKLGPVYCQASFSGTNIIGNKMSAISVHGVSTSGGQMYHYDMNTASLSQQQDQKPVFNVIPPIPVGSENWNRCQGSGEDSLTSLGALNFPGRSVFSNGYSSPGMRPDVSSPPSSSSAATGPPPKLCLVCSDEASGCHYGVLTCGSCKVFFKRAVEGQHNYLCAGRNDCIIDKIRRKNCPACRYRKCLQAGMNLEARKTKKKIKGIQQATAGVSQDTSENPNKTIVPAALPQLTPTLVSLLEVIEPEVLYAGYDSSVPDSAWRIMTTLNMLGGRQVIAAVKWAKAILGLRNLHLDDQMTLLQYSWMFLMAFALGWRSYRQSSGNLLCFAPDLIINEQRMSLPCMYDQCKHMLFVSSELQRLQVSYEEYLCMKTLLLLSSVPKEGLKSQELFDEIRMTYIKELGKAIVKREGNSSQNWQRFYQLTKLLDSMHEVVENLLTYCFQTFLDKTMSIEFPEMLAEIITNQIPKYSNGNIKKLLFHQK

[1] = biological target: T3, Glucocorticoid receptor (Rattus norvegicus) (UniProt P06536); assay: as §1; type: cell-based
T3 sequence (whole entry): T2 sequence (P06536 whole entry)

Cytochrome P450 2B6 = biological target: T4, Cytochrome P450 2B6 (Homo sapiens, UniProt P20813); assay: Induction of CYP2B6 in human hepatocytes; type: ADME, cell-based
T4 sequence (P20813 whole entry): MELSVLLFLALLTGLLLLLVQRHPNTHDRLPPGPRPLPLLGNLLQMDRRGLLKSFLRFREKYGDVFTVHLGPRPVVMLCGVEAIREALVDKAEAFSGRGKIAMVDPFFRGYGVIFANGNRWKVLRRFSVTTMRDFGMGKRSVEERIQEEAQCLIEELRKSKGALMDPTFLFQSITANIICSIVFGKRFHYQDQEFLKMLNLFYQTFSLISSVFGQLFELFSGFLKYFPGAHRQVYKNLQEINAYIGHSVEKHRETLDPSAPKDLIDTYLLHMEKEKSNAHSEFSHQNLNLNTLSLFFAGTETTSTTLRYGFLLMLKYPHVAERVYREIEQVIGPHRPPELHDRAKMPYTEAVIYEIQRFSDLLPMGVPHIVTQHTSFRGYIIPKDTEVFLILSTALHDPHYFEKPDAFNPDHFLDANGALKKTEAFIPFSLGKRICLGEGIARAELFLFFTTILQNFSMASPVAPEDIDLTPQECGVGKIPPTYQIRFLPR

Cytochrome P450 2C9 = Cytochrome P450 2C9 (Homo sapiens, UniProt P11712); assay: Inhibition of CYP2C9 (unknown origin); type: ADME
Cytochrome P450 2C9, sequence (P11712 whole entry): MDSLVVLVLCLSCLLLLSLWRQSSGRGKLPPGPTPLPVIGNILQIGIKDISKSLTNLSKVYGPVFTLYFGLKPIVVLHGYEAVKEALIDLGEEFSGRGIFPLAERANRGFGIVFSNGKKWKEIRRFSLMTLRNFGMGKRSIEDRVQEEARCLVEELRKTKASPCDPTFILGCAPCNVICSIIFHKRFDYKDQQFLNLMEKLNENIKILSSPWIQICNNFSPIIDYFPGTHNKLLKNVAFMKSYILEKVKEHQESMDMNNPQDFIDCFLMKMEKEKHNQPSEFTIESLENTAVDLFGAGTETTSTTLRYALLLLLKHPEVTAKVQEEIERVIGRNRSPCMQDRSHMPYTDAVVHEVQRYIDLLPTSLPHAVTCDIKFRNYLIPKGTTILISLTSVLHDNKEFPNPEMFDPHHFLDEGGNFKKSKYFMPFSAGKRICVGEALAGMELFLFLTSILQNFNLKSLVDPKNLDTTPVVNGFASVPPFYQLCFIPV

[2] = Cmax in Sprague-Dawley CD-1 rat plasma at 3 mg/kg, po administered as cassette dose via gavage measured up to 24 hrs by LC/MS analysis; type: ADME, organism-based; set-up: dose 3 mg/kg, route oral
Outline: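 Three male Sprague Dawley CD-1 rats (220-250g) with jugular vein catheters; three test compounds plus a reference dosed together by oral gavage, 3mg/kg each, in DMSO:0.5% methylcellulose 10:90 (0.6mg/mL per compound), 5mL/kg. Plasma sampled pre-dose and at 0.25, 0.5, 1, 2, 4, 6, 8, 24 h; LC/MS.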

Rattus norvegicus = assay: In vivo antagonist activity at glucocorticoid receptor in Sprague-Dawley rat cortisone model of exogenous Cushing's syndrome assessed as inhibition of plasma insulin levels at 30 mg/kg, po bid via gavage for 6 days pretreated for 12 hrs followed by cortisone 21-acetate treatment measured 24 hrs after last cortisone 21-acetate treatment; type: functional, organism-based
Outline: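 Male Sprague Dawley rats (200-250g), 3-day vehicle baseline, groups of eight. Compound as suspension in DMSO:Tween 80:0.5% HPMC 10:0.1:89.9, oral gavage twice daily for 6 days; cortisone 21-acetate 30mg/kg s.c. daily in 1% methylcellulose. Tail-vein blood 24 h after last cortisone (12 h after last compound); glucose by clinical reagent, insulin by ultrasensitive rat ELISA.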

Cytochrome P450 3A5 = Cytochrome P450 3A5 (Homo sapiens, UniProt P20815); assay: Inhibition of CYP3A5 (unknown origin); type: ADME
Cytochrome P450 3A5, sequence (P20815 whole entry): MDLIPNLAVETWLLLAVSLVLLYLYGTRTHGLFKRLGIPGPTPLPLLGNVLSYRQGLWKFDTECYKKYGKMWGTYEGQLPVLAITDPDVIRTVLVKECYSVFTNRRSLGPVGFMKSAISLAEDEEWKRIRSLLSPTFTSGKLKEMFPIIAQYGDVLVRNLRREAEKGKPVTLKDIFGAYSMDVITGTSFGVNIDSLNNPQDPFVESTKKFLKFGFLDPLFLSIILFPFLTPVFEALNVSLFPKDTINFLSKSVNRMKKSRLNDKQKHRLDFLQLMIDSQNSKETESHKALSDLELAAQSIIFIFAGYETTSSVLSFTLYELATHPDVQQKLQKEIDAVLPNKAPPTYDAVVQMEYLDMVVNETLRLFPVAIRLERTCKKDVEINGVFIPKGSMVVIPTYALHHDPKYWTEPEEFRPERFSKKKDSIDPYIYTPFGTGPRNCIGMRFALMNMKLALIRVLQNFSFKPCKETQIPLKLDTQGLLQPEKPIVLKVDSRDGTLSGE

In the case of Cn1cc(S(=O)(=O)N2CCC3=Cc4c(cnn4-c4ccc(F)cc4)C[C@]3(C(=O)c3cc(C(F)(F)F)ccn3)C2)cn1 [RELACORILANT], the inhibition at 1 µM (estrogen receptor) is reported as < 10%, the EC50 (Glucocorticoid receptor) is reported as > 10 µM and the Emax [1] is reported as 22%. For the same compound, the Activity (Cytochrome P450 2B6) was “Not Active”, the IC50 (Cytochrome P450 2C9) was 2 µM and the Cmax [2] was 262 ng/mL. The inhibition (Rattus norvegicus) was “Active” and the IC50 (Cytochrome P450 3A5) was 4.9 µM.

Source: ChEMBL document CHEMBL4049426, “Identification of the Clinical Candidate (R)-(1-(4-Fluorophenyl)-6-((1-methyl-1H-pyrazol-4-yl)sulfonyl)-4,4a,5,6,7,8-hexahydro-1H-pyrazolo[3,4-g]isoquinolin-4a-yl)(4-(trifluoromethyl)pyridin-2-yl)methanone (CORT125134): A Selective Glucocorticoid Receptor (GR) Antagonist” (J Med Chem, 2017)
